Source: PMC6734327 (Heliyon, 2019)

Legend:
[1] = test system: MRC-5 (human lung fibroblast); assay: Cytotoxic assay, alamar blue, non-cancer MRC-5; assay type: cell-based; conditions: MRC5, 72 h, read-out: IC50 MRC-5
How it was run: (§1)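 Cells from ATCC, mycoplasma-negative, grown in RPMI 1640 with 10% FBS at 37 °C and 5% CO2. Seeded at 0.7 × 10^5 cells/mL (adherent) or 0.3 × 10^6 cells/mL (suspension), then pre-incubated for 24 h. Test compound in DMSO added for 72 h; doxorubicin was the positive control and DMSO the vehicle control. Resazurin stock (0.312 mg/mL) added 4 h before the end. Absorbance read at 570/595 nm. IC50 taken from non-linear regression of % inhibition versus log concentration.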

[2] = test system: MCF-7 (human breast adenocarcinoma); assay: Cytotoxic assay, alamar blue, MCF-7; assay type: cell-based; conditions: MCF7, 72 h, read-out: IC50 MCF-7
How it was run: as §1

[3] = test system: HepG2 (human hepatocellular carcinoma); assay: Cytotoxic assay, alamar blue, HepG2; assay type: cell-based; conditions: HepG2, 72 h, read-out: IC50 HepG2
How it was run: as §1

lung cancer (SK-LU-1) = conditions: read-out: IC50 SK-LU-1; cited from earlier work
breast cancer (MCF7) = conditions: read-out: IC50 MCF7; cited from earlier work
prostate cancer (PC-3) = conditions: read-out: IC50 PC-3; cited from earlier work

SMILES | IC50 [1] [µM] | IC50 [2] [µM] | IC50 [3] [µM] | IC50 (lung cancer (SK-LU-1)) [µM] | IC50 (breast cancer (MCF7)) [µM] | IC50 (prostate cancer (PC-3)) [µM]
C[C@]12CC[C@@H]3c4ccc(O)cc4CC[C@H]3[C@@H]1CC[C@@]2(O)c1cn(CC(=O)c2ccccc2)nn1 [3a, 2-(4-((8R,9S,13S,14S,17S)-3,17-dihydroxy-13-methyl-7,8,9,11,12,13,14,15,16,17-decahydro-6H-cyclopenta[a]phenanthren-17-yl)-1H-1,2,3-triazol-1-yl)-1-phenylethan-1-one] | > 54.6 | > 54.6 | 29.7 |  |  | 
C[C@]12CC[C@H](O)CC1=CC[C@@H]1[C@@H]2CC[C@]2(C)C(C(=O)Cn3cncn3)=CC[C@@H]12 [3β-hydroxy-21-(1H-1,2,4-triazol-1-yl)pregna-5,16-dien-20-one] |  |  |  | 230 | 360 | 17
COc1cccc2c1C(=O)c1c(O)c3c(c(O)c1C2=O)C[C@@](O)(C(=O)CO)C[C@@H]3O[C@H]1C[C@H](N)[C@H](O)[C@H](C)O1 [Doxorubicin] | 2.4 |  |  |  |  | 
